High-throughput results as filed in PubChem BioAssay.
CHOP UPR activ: activators of apoptotic arm of unfolded protein response (CHOP) | hit rate 0.34% among 330,000 | activation, % at 10 µM | CHO-CHOP luciferase reporter, UPR activation, luminescence; percent of tunicamycin response over DMSO baseline | AID 449763;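 active = at 10 µM dose, activation of 40% or more, normalized to positive control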;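 also: 100% = tunicamycin at 10 µg/mL and 0% = DMSO alone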
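Assay system: CHO cells with stable CHOP pathway luciferase reporter; Buffer or medium: F12 plus 10% serum; Times: 16-18 h cell attachment, then 6 h compound exposure, 37 °C; Signal: luciferase luminescence; Read-out basis: percent activation relative to tunicamycin control; Control set: tunicamycin high control, DMSO low control.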
PvdQ inh: P. aeruginosa PvdQ acylase inhibition; purified PvdQ acylase, fluorescence plate reader; hit rate 0.063% among 340,000; inhibition, % at 10 µM; in the data active = inhibition above about 30%, passing the limit was not always enough;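 also: 0% = vehicle neutral wells and 100% = reference inhibitor wells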
CHOP inhibitor: inhibitors of CHOP induction in ER stress response; CHO-K1 CHOP-promoter luciferase, tunicamycin-induced, 15-18 h; inhibition, % at 10 µM; hit rate 3.8% among 220,000;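 active = compounds that reduced the stress-induced luciferase reporter signal by more than about 70% of percent inhibition, limit read from the data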;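 also: 0% = tunicamycin plus vehicle and 100% = wells without tunicamycin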
XBP1 UPR activ: adaptive UPR (XBP1) activation. CHO-XBP1 luciferase reporter, IRE1-XBP1 UPR activation, luminescence; percent of tunicamycin response, DMSO as zero. activation, % at 20 µM. hit rate 0.33% among 330,000. AID 463104;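 active = versus positive control, 20 µM dose yields 30% or more activation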;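 also: 100% = tunicamycin at 10 µg/mL and 0% = DMSO only wells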
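Signal: luciferase luminescence; Assay system: CHO-XBP1 luciferase reporter cells; Amount: one thousand reporter cells per well; Dosing: 20 µM single concentration, DMSO 1%; Benchmarks: high control tunicamycin 10 µg/mL final, low control DMSO vehicle only; Schedule: 6 h compound exposure at 37 °C, 5% CO2; Evaluation: percent activation relative to tunicamycin reference.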
An asterisk follows results filed as active; / = not tested or not shown. Only a selection was taken, and hits are over-represented in it overall.

SMILES	CHOP UPR activ	PvdQ inh	CHOP inhibitor	XBP1 UPR activ
Cc1ccc(NC(=O)c2cc(N3C(=O)C=CC3=O)ccc2Cl)cc1C	-0.3	-13.3	103.7*	-3.3
CCOC(=O)C1=C(C)NC(SCC(=O)Nc2nc(C)cs2)=C(C#N)C1c1cccs1 (stereo not given)	0.0	/	74.5*	-1.6
COc1cc(CNCCO)cc(Br)c1OCc1ccccc1Cl	-0.4	-10.4	-30.1	3.1
CC(C)c1ccc(/C=N/NC(=O)CN(c2cccc(Cl)c2Cl)S(C)(=O)=O)cc1	0.7	3.5	85.9*	5.5
CC(C)(C)Nc1nc(N2CCCC2)nc(N2CCCC2)n1	0.6	-11.4	76.8*	-4.7
O=C(NC1CCN(c2ncccn2)CC1)c1c(F)cccc1F	2.8	3.5	/	-3.3
CN(C)S(=O)(=O)c1cccc(C(=O)Nc2cc(Cl)cc(Cl)c2)c1	4.8	-13.4	71.3*	-0.5
CC(Oc1ccccc1F)C(=O)NCCN1CCCCC1 (stereo not given)	-1.3	7.3	73.7*	-6.8
O=c1cc(-c2ccccc2Cl)oc2ccc([N+](=O)[O-])c(O)c12	-1.7	6.6	45.0	4.3
CCOc1cc(/C=C2/C(=N)N3OC(C)=CC3=NC2=O)ccc1OCCOc1ccccc1	-2.7	-1.7	91.7*	3.9
COc1ccc(N(CC(O)Cn2c(C)nc3ccccc32)S(=O)(=O)c2ccccc2)cc1 (stereo not given)	0.7	-6.3	-17.1	-1.8
CCCC(=O)NCC(c1cccs1)S(=O)(=O)c1ccc(C)cc1 (stereo not given)	1.5	-17.8	/	1.3
Cc1cc(C)n(-c2nc(N(C)C)nc(N3CCOCC3)n2)n1	-2.0	-13.7	1.7	-2.8
N#CC1=C(N)Oc2c(ccc3cccnc23)C1c1ccccc1 (stereo not given)	0.0	5.1	-8.0	-2.3
O=C(COc1ccc(Cl)cc1)Nc1ccc(C(=O)NCc2cccnc2)cc1	1.0	-11.1	-4.0	-0.2
Cc1ccc(S(=O)(=O)N2CCN(C)CC2)c2nsnc12	1.5	-5.1	/	1.3
O=C(COC(=O)C1(c2cccc(F)c2)CCCC1)NCc1cccs1	-1.6	-2.0	14.7	1.2
COc1ccc(CNC(=O)c2cc(-c3ccc(OC)c(OC)c3)on2)cc1	-2.1	-12.1	50.4	0.9
Cc1ccc(C(=O)NC(Cc2ccccc2C(F)(F)F)C(=O)O)cc1 (stereo not given)	4.7	-12.4	/	3.4
O=C1CCCC(O)=C1Sc1cc(Cl)c(Cl)cc1Cl	1.0	/	/	0.0
Cc1ccc(-n2c(=O)c3c4c(sc3n3c(C)nnc23)COC(C(C)C)C4)cc1 (stereo not given)	0.9	-6.3	/	0.9
CCOC(=O)C1CCN(CC(=O)Nc2cc(S(=O)(=O)N3CCOCC3)ccc2C)CC1	-1.4	2.0	-22.1	-2.9
CC(C)Oc1cccc(C(=O)C2CCCN(Cc3cccn3-c3ccccn3)C2)c1 (stereo not given)	-0.6	-6.1	15.8	-2.6
Cc1cc(NC(=O)Cn2nnc3sc4c(c3c2=O)CCC(C(C)(C)C)C4)no1 (stereo not given)	2.1	-0.2	81.2*	2.3
FC(F)(F)c1cc(-c2ccccc2)nc(NCc2cccnc2)n1	0.9	2.4	85.1*	-1.9
SMILES	CHOP UPR activ	PvdQ inh	CHOP inhibitor	XBP1 UPR activ
COc1ccc(OC)c(C=NNC(=O)c2ccc(NS(=O)(=O)c3cccs3)cc2)c1	0.4	/	/	-0.6
CN1C(=O)/C(=C/c2ccccc2Cl)Sc2ccc(C(=O)NCc3cccnc3)cc21	0.9	0.9	81.5*	-1.1
O=C(NCCN1CCN(c2ccccc2)CC1)c1cccn2c(=O)c3ccccc3nc12	4.1	14.0	29.7	0.9
CCOc1ccc(-n2c(=O)c3c4c(sc3n(CC(=O)NCc3ccco3)c2=O)CCC4)cc1	-1.4	10.1	70.3*	1.4
O=C(O)C(Sc1ccncn1)c1ccccc1 (stereo not given)	0.6	-14.2	20.5	-1.8
CCCCN(CCCC)C1=Nc2ccccc2N/C1=C(/C#N)C(=O)OCC	-1.1	1.8	72.1*	-4.3
CCc1cccc(C)c1NC(=O)CNCc1ccccc1	3.9	-10.6	-5.9	-1.2
COC(=O)c1cc(C)c(C)cc1NC1OC(CO)C(O)C1O (stereo not given)	/	8.3	/	/
C=CCN(C(=O)Cn1nc(C)n2c(cc3cc(C)ccc32)c1=O)c1ccccc1	4.3	6.7	/	-0.3
CO/N=C(\c1nonc1N)N1CCN(c2ccc([N+](=O)[O-])cc2Cl)CC1	-1.5	-12.6	72.9*	-0.7
CC(=O)OCc1c(C(F)(F)F)nn(C)c1Oc1cccc(C(F)(F)F)c1	1.6	13.3	75.4*	-1.0
CCCCCCCCNC(=O)/C(C#N)=C/c1ccccc1[N+](=O)[O-]	1.8	5.9	94.1*	-2.7
O=C(O)C(c1ccccc1)N1C(=O)/C(=C/c2cccs2)SC1=S (stereo not given)	-1.7	-6.8	5.5	-1.2
O=C(NCCCN1CCOCC1)c1ccc2c(c1)N(Cc1c(F)cccc1Cl)C(=O)c1ccccc1S2	0.8	-5.7	/	-5.6
Cc1ccc(NC(=O)C(=O)NNC(=O)c2ccccc2C)cc1Cl	-1.6	-10.1	70.8*	-0.2
O=C(CNC(=O)N1CC(=O)Nc2ccccc21)NCc1ccccc1Cl	-0.5	5.0	/	-6.8
CCOc1ccc(C(=O)NC(=S)NC2CCCC2)cc1[N+](=O)[O-]	-1.0	-10.1	71.4*	-3.9
CC(C)(C)NC(=O)CN(C(=O)Cn1nnc(-c2ccc(Cl)cc2)n1)C1CCN(Cc2ccccc2)CC1	3.6	-7.1	71.5*	-1.3
COc1ccc(C(=O)Sc2ccc(C)cc2)cc1OC	7.1	-7.0	24.1	3.4
CCOC(=O)/C(C#N)=C/c1ccc(-c2ccsc2C(=O)OC)o1	4.9	-8.8	74.1*	2.8
CCCNCC1C(Oc2ccc(Cl)cc2Cl)C(=O)N1c1cccc(C)c1C (stereo not given)	-1.0	-1.6	-2.3	-2.1
Cc1ccc(-n2ncc3c(=O)n(-c4ccc(C)c(C)c4)c(C)nc32)cc1	0.5	9.5	73.3*	1.0
Cc1ccc(/C=C/c2nc3ccccc3c(=O)[nH]2)cc1	-5.2	-0.9	88.1*	-6.7
CCCc1ccc(C(=O)Cn2nc(C(=O)O)c3ccccc3c2=O)cc1	1.0	-13.2	86.4*	-1.8
COc1ccc(/C=C/C(=O)Nc2sc3c(c2C(=O)NCc2cccnc2)CCCC3)cc1	2.4	-0.4	81.0*	5.2
SMILES	CHOP UPR activ	PvdQ inh	CHOP inhibitor	XBP1 UPR activ
Cc1ccc(C(=O)COC(=O)c2cn(-c3ccccc3)nc2-c2ccccc2)cc1[N+](=O)[O-]	11.4	-15.0	75.6*	1.0
Cc1ccc(NC(=O)Nc2nnc(Cc3ccc([N+](=O)[O-])cc3)s2)cc1	7.2	7.7	75.7*	2.9
CCS(=O)(=O)N1CCC(C(=O)NCc2ccc3c(c2)OCO3)CC1	-0.3	-10.9	20.1	1.3
Cc1nc2cc(-c3ccc(Cl)cc3)nn2c(C)c1CCC(=O)NCc1ccco1	0.2	-12.1	73.8*	-1.8
O=C(CSc1nc(-c2ccccc2F)nc2nc[nH]c12)Nc1c(Cl)cc(Cl)cc1Cl	1.1	/	-20.3	-2.8
Cc1cc(C)c(C)c(S(=O)(=O)NCC(=O)Nc2sc3c(c2C(N)=O)CCCC3)c1C	2.2	9.7	94.6*	-3.3
O=C1CCCC/C1=C\Nc1ccc(S(=O)(=O)Nc2cnc3ccccc3n2)cc1	1.2	-9.7	7.5	-0.8
